One test deals with human CB2 (Homo sapiens, UniProt P34972). Description: thallium flux, HEK/GIRK cells. In kind it is cell-based. The method, boiled down:
(§1)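 HEK/GIRK cells were made to stably express the receptor by ViaFect transfection with a pIRESpuro3 construct and selected with 1 μg/mL puromycin. Cells (15,000/well) were seeded overnight at 37 °C. They were loaded with 1.2 μM Thallos-AM in HBSS/20 mM HEPES pH 7.3 for 1 h at RT. Compound or DMSO was added, then 12 mM Tl2SO4 stimulus buffer with agonist 140 s later. The 145–155 s slope was vehicle-subtracted, normalized to maximal JWH133 signal and fit with a four-parameter logistic. Triplicate, three to five experiments.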

Test [1] has as its target T1, rat CB2 (Rattus norvegicus, UniProt Q9QZN9).
T1 sequence (Q9QZN9 1-360): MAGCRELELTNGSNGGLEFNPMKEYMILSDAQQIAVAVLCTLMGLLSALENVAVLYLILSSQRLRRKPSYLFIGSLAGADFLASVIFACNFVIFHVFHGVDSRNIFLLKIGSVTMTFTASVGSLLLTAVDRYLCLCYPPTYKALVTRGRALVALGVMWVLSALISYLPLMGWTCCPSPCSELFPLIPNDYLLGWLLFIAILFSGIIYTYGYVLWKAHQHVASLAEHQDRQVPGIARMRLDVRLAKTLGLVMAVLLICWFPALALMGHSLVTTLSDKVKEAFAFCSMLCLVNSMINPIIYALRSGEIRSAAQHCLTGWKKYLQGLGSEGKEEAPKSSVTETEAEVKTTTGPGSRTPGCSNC
The experiment in a line: thallium flux, HEK/GIRK cells. In kind it is cell-based. The method, boiled down:
as §1

In test [2] the target is T2, rat CB1 (Rattus norvegicus, UniProt P20272). Description: thallium flux, HEK/GIRK cells. In kind it is cell-based.
T2 sequence (P20272 whole entry): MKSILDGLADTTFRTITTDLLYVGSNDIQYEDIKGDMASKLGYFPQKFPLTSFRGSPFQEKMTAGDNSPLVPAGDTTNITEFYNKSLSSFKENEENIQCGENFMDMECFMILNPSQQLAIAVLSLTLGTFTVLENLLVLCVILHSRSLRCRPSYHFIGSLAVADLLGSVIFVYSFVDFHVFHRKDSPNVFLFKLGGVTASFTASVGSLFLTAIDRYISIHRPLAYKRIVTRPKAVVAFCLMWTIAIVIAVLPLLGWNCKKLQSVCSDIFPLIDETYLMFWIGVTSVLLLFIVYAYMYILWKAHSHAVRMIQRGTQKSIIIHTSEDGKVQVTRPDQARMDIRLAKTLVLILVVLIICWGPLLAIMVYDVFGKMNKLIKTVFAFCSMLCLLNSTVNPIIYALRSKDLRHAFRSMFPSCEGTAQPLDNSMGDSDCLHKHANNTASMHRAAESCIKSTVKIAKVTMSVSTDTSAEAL
Another test addresses human CB1 (Homo sapiens, UniProt P21554). The experiment in a line: thallium flux, HEK/GIRK cells. In kind it is cell-based.
Test [3] concerns the target T1, rat CB2. The experiment in a line: [3H]CP55940 competition, HEK/GIRK membranes. In kind it is binding.
For test [4], the target named is T2, rat CB1. Description: PI hydrolysis, [3H]inositol phosphate chromatography, HEK/Gqi9 cells. In kind it is cell-based. The method, boiled down: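 HEK293 cells stably expressing Gqi9 were transfected with a pIRESpuro3 receptor construct and puromycin-selected. They were seeded at 1.5 X 10^5 cells/well and assayed after 48 h. Cells were labelled overnight with 0.4 μCi myo-[3H]inositol in inositol-free DMEM with 5% dialyzed FBS. Agonists were added at 5x in 50 mM LiCl/250 mM HEPES pH 7.25 for 30 min at 37 °C. Reactions were stopped with boiling EDTA pH 8.0, and [3H]inositol phosphates were resolved on Dowex AG1-X8 and scintillation counted.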

For test [5], the target named is T1, rat CB2. Description: thallium flux, HEK/GIRK cells, compound alone. In kind it is cell-based.

human CB2, sequence (P34972 whole entry): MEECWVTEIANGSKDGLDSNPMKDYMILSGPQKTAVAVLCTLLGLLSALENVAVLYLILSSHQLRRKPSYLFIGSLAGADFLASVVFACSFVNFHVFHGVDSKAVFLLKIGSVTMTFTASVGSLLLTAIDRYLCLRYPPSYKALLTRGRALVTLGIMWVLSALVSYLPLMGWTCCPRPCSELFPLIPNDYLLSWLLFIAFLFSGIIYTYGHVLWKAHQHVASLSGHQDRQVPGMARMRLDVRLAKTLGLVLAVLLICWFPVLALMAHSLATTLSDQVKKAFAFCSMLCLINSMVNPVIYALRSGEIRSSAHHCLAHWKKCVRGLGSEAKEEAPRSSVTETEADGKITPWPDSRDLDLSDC
human CB1, sequence (P21554 whole entry): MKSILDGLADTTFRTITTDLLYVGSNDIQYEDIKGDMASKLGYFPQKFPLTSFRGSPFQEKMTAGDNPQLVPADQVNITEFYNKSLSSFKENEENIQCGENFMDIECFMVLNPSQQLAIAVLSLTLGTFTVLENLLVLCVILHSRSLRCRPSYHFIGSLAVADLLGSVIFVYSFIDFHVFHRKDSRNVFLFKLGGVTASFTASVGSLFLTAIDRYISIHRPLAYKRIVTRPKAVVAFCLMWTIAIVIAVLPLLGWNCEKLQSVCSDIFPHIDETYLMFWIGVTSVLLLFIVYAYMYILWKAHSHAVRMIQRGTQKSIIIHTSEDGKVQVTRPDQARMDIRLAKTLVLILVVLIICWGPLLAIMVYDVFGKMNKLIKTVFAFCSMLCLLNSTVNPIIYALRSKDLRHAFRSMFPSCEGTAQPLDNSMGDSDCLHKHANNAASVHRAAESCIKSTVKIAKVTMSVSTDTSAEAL

For `CCCCC/C=C\C/C=C\C/C=C\C/C=C\CCCC(=O)OC(CO)CO` [2-AG], the EC50 (commonly the concentration needed to bring the measured effect to its halfway point) on human CB2 is 145 nM; at rat CB2 [1] it was 49 nM.
As to `CCCCC/C=C\C/C=C\C/C=C\C/C=C\CCCC(=O)NCCCl` [ACEA, N-(2-Chloroethyl)-5Z,8Z,11Z,14Z-eicosatetraenamide], the EC50 at human CB2 is 1700 nM; on rat CB2 [1], 251 nM; at rat CB1 [2], 20 nM; at human CB1, 60.3 nM.
Regarding `COc1ccc(C(=O)c2c(C)n(CCN3CCOCC3)c3cc(I)ccc23)cc1` [AM630], the IC50 – broadly, the concentration needed to halve the response being measured – at rat CB2 [3] was 72.4 nM.
On to `Cc1c(Br)cn(Cc2ccc(F)cc2)c(=O)c1NC(=O)C1CCCCCC1` [EC21a], for which the figures for the 50% effective concentration (EC50) on rat CB1 [4] and at rat CB2 [5] were 1700 nM and 100 nM, respectively.
Take `CCCC(C)(C)c1ccc2c(c1)OC(C)(C)[C@@H]1CC=C(C)C[C@@H]21` [JWH133]: the results for the EC50 on human CB2, on rat CB2 [1] and on human CB1 were 275 nM, 537 nM and 1230 nM, respectively.

The values above are taken from paper PMC11636628 (Journal of receptor and signal transduction research, 2024).
